Measurements as given in the array DNA melting data of Ke et al. (doi:10.1101/2024.01.08.574731).

How the values were obtained:
[1] = folding enthalpy; higher = less favourable; fluorescence melt of hairpins on a sequencing array, two-state fit; conditions: sodium 0.088 M
Method in brief: (§1)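 Two-state fits, bootstrapped, provided melting temperature and folding enthalpy from Cy3 fluorescence normalised to pre-quench Cy3 and to control constructs. Library hairpins with annealed Cy3 and quencher oligos were imaged on a sequenced MiSeq flow cell in 50 mM Na-HEPES pH 8.0, 25 mM NaCl, at 2.5 °C intervals up to 60 °C. Four replicates were combined with inverse-variance weighting. A 9.35 °C upward shift was applied to fitted temperatures to match UV melts.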

[2] = melting temperature; fluorescence melt of hairpins on a sequencing array, two-state fit, raised by 9.35 °C to match UV melts; conditions: sodium 0.088 M
Method in brief: as §1

Sequence	folding enthalpy [1] [kJ/mol]	Tm [2] [°C]
GCAACGGGAAACCGTCGC ((.((((....)))).))	-119	49.4
GCCCAGCGAAAGCGAGGC (((..((....))..)))	-86.4	62.7
GATCCTGGGAAGGATC ((((((....))))))	-177	59.7
GTGCATGAAAATGCAC ((((((....))))))	-132	67
GGAATGCCGAAAGGCTCC (((..(((....))))))	-42.6	34.5
GATCCTGAGCAGGATC ((((((....))))))	-154	52.3
GCTCTACGAAAGTAAAGC (((.(((....))).)))	-95.8	38.4
GAGGTGGGAAACCGCCTC ((((.((....)).))))	-196	57.1
GACTACGAAAGTAATGTC ((((((....)))..)))	-65.7	34.3
GGGCACGAAAGTGAGCCC ((((((....)))..)))	-137	56.7
GGGGCGGGAAACCGCCTC (.(((((....))))).)	-50.4	60.5
GATCTAGTTTAGATC ((((((...))))))	-127	40.7
GATCGCTCCCGCGATC ((((((....))))))	-144	67.8
GATCACGGAAACGTGGTC ((.((((....)))).))	-162	53.8
GATCAGCCCACTGATC ((((((....))))))	-157	51.6
GTTACCCCGAAAGGGAAC (((..(((....))))))	-69.1	32.9
GAGAAAACGAAAGTTCTC (((..(((....))))))	-81.4	30.8
GTCATCGGAAACAATGAC (((((.(....).)))))	-117	36.1
GGAGTGGGAAACTACTCC (((((.(....).)))))	-104	49.5
CGACCGGAAACGGTTCG ((((((....))).)))	-84.2	49.2
GGTGAGACGAAAGTCACC (((..(((....))))))	-71.5	46.8
GTGTGAGGAAACTCATAC ((.((((....)))).))	-153	44.9
GGAAGTGGAAACGTTTCC ((((..(....)..))))	-55.6	37.6

Sequence	folding enthalpy [1] [kJ/mol]	Tm [2] [°C]
GGGATACGAAAGTACCC (((.(((....))))))	-115	51.2
GCCTTGGGAAACCAAGGC (((((((....)))))))	-185	68.8
GCGCCGGGAAACCGGCAC (.(((((....))))).)	-36.1	53.4
GTGGGGCGAAAGCCTCAC (((.(((....))).)))	-126	67.6
GGAGCAGGAAACTGCTCC (((((((....)))))))	-140	69.1
GATCTGGTTACAGATC ((((((....))))))	-168	59.1
GGTGAAGGAAACTTTGCC ((..(((....)))..))	-106	34.6
GCGTGGTCGAAAGACCGC (((..(((....))))))	-45.8	53.2
GTATTTGGAAACAAATGC (.(((((....))))).)	-119	39.9
CGAGACGGAAACGTATCG (((.(((....))).)))	-145	52.1
GAATTGCGAAAGCATTC (((.(((....))))))	-56.8	36.1
GTGACTCGAAAGAGCAC (((.(((....))))))	-109	48.1
GATCGTCCCGACGATC ((((((....))))))	-181	59.8
GCTATGCGAAAGCCAAGC (((..((....))..)))	-69.8	36.5
GTCGTGTCGAAAGACGAC (((..(((....))))))	-83.3	48.9
GTTGGCGAAAGCCGGAAC ((((((....)))..)))	-33.3	27.8
GGATCGACGAAAGTCTCC (((..(((....))))))	-44.1	27.9
GATCACACGAGTGATC ((((((....))))))	-183	56.4
AACCGGAAACGGTT (((((....)))))	-82.8	50
GAGTATGCGAAAGCACTC (((..(((....))))))	-62.2	38.8
GCATCGCGAAAGCAAAGC ((.(.((....)).).))	-40.8	38.9
GTGAACCGAAAGGTGCAC (((.(((....))).)))	-166	60.7
GGACACGGAAACGTATCC (((.(((....))).)))	-115	40.9

Sequence	folding enthalpy [1] [kJ/mol]	Tm [2] [°C]
GATCACCCTTGTGATC ((((((....))))))	-183	54.9
GATCTGGGACCAGATC ((((((....))))))	-181	54.7
GGAATCCGAAAGGATCC (((.(((....))))))	-82.1	50
GTGCCCGAAAGGGCTCAC ((((((....)))..)))	-31	45.5
GATCAAGAGTTGATC ((((((...))))))	-104	37.8
GCCTTGCGAAAGCAGAGC ((..(((....)))..))	-48.8	51.2
GTTTTAGAAATAAAAC ((((((....))))))	-93.3	36.7
GGAAGTCGAAAGACTCC (((.(((....))))))	-74.9	53
GCAATTCGAAAGAATGC (((.(((....))))))	-123	48.1
GTTCAAGCGAAAGCTAAC (((..(((....))))))	-47.7	24.9
GGAATCCCGAAAGGGTCC (((..(((....))))))	-55.2	33
GCTGCGGGAAACTGCGGC ((.((.(....).)).))	-199	51.8
GTGTGGGAAACCACAC ((((((....))))))	-164	63.4
GCTCTTGAAAAAGAGC ((((((....))))))	-137	58.1
GTCCACGAAAGTGAGAC ((((((....))).)))	-99.6	52.2
GATCGACTCCTCGATC ((((((....))))))	-162	51.6
GATCTCTCTCGAGATC ((((((....))))))	-155	52
GTCTATCGAAAGATGAC (((.(((....))))))	-113	42
GCGGCCTCGAAAGAGCGC (((..(((....))))))	-107	52.7
GACGAAGAAATTCGTC ((((((....))))))	-143	53.8
TCCCAGAAATGGGA (((((....)))))	-66.4	43.8
GATCAAGTTGTTGATC ((((((....))))))	-153	45.1
GTTCACCGAAAGGTCAAC (((.(((....))).)))	-77.1	33

Sequence	folding enthalpy [1] [kJ/mol]	Tm [2] [°C]
GTCCTCGAAAGAGCAGAC ((((((....)))..)))	-83	30.1
GATCAAAGGATTGATC ((((((....))))))	-80.1	40.9
GAGGTTCCGAAAGGACTC (((..(((....))))))	-62.5	31.6
GCACTGCGAAAGCTGAGC ((.(.((....)).).))	-85.6	49.2
GATCCGTTTGCGGATC ((((((....))))))	-158	62.3
GGCATCGAAAGATGAGCC ((((((....)))..)))	-71.3	44.1
GCACTCGGAAACGGGTGC ((((.((....)).))))	-216	59.5
GATCCTGTTCAGGATC ((((((....))))))	-164	56.8
GCGTGAACGAAAGTTCGC (((..(((....))))))	-64.1	48.6
GGAATAGGAAACCATTCC (((((.(....).)))))	-108	34.3
GAAGCGGCGAAAGCCTTC (((..(((....))))))	-42.8	28.5
GTCGAGCCGAAAGGCGAC (((..(((....))))))	-36.8	50.3
GATCAGGAGTCTGATC ((((((....))))))	-162	48.2
GCGGGGGCCCGC ((((....))))	-162	56
GCTTTGCGAAAGCCCAGC (((..((....))..)))	-58.9	31.5
GATCAGGGAAACCTGGTC ((.((((....)))).))	-122	47.4
GCCTTGCGAAAGCCAGGC ((((.((....)).))))	-131	62.6
GGAGAGCGAAAGCTTTCC (((.(((....))).)))	-132	53.6
GACGACACGAAAGTGGTC (((..(((....))))))	-64	41.2
GATCAATCGGTTGATC ((((((....))))))	-176	44.4
GCCCTCGAAAGAGATGGC ((((((....)))..)))	-98.7	46.4
GCAAAGGGAAACCTTTGC (((((((....)))))))	-189	64.1
GATCCATATCTGGATC ((((((....))))))	-149	49.7
